According to ChEMBL document CHEMBL2146464, “Structure-activity relationship study of nitrosopyrimidines acting as antifungal agents” (Bioorg Med Chem, 2012):
Converted amounts (≈) assume the structure as drawn. The source made the active and inactive calls. No cut-off for these calls is given here.

Assays:
Aspergillus flavus [1] = experiment: Antifungal activity against Aspergillus flavus ATCC 9170 by NCCLS broth microdilution method; format: functional; conditions: read-out: MIC100
How it was run: (§1)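 MIC by broth microdilution per NCCLS M27-A3/M38-A2 in RPMI-1640 buffered to pH 7.0 with MOPS. Twofold dilutions from 250–0.98 µg/mL, final DMSO ≤1%. Inoculum 1–5 × 10³ CFU/mL. Incubated in a moist dark chamber, 30 °C for Aspergillus and 28–30 °C for dermatophytes. Read visually when control growth allowed. Endpoint is the lowest concentration giving total inhibition of visible growth (MIC100).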

Trichophyton rubrum [2] = experiment: Antifungal activity against Trichophyton rubrum CCC 110 by NCCLS broth microdilution method; format: functional; conditions: read-out: MIC100; how it was run: as §1
Candida tropicalis [3] = experiment: Antifungal activity against Candida tropicalis after 48 hrs by NCCLS broth microdilution method; format: functional; conditions: read-out: MIC100
How it was run: (§2)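 Yeast MIC by NCCLS M27-A3 broth microdilution in RPMI-1640 buffered to pH 7.0 with MOPS. Twofold dilutions of 250–0.98 µg/mL, final DMSO ≤1%. Inoculum 1–5 × 10³ CFU/mL. Incubated at 30 °C in a moist dark chamber. Read visually at 48 h. MIC100 is the lowest concentration with no visible growth versus drug-free control.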

Aspergillus fumigatus [4] = experiment: Antifungal activity against Aspergillus fumigatus ATCC 26934 by NCCLS broth microdilution method; format: functional; conditions: read-out: MIC100; how it was run: as §1
[5] = tested on: Trichophyton mentagrophytes; experiment: Antifungal activity against Trichophyton mentagrophytes ATCC 9972 by NCCLS broth microdilution method; format: functional; conditions: read-out: MIC100; how it was run: as §1
Aspergillus niger [6] = experiment: Antifungal activity against Aspergillus niger ATCC 9029 by NCCLS broth microdilution method; format: functional; conditions: read-out: MIC100; how it was run: as §1
Nannizzia gypsea [7] = experiment: Antifungal activity against Microsporum gypseum CCC 115 by NCCLS broth microdilution method; format: functional; conditions: read-out: MIC100; how it was run: as §1
Candida albicans [8] = experiment: Antifungal activity against Candida albicans ATCC 10231 after 24 hrs by microplate reader analysis; format: functional; conditions: ATCC 10231, 24 h
How it was run: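 96-well RPMI-1640 wells with compound at final 250–0.98 µg/mL (DMSO ≤1%). Inoculum 100 µL, 1–5 × 10³ CFU/mL, 200 µL final. Each well includes growth (DMSO, no compound) and sterility controls. % inhibition = 100 − (CTW−SCW)/(GCW−SCW) × 100, run in duplicate.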

Cryptococcus neoformans [9] = experiment: Antifungal activity against Cryptococcus neoformans ATCC 32264 after 48 hrs by NCCLS broth microdilution method; format: functional; conditions: ATCC 32264, 48 h, read-out: MIC100; how it was run: as §2
Candida tropicalis [10] = experiment: Antifungal activity against Candida tropicalis by microplate reader analysis; format: functional
Cryptococcus neoformans [11] = experiment: Antifungal activity against Cryptococcus neoformans ATCC 32264 after 48 hrs by microplate reader analysis; format: functional; conditions: ATCC 32264, 48 h
How it was run: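 Microplate growth-inhibition assay in RPMI-1640, compound at final 250–0.98 µg/mL (DMSO ≤1%). Inoculum 1–5 × 10³ CFU/mL. Sterility and DMSO growth controls included. Percent inhibition is computed from blank-corrected OD relative to the growth control, tested in duplicate.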

Candida albicans [12] = experiment: Antifungal activity against Candida albicans ATCC 10231 after 48 hrs by NCCLS broth microdilution method; format: functional; conditions: ATCC 10231, 48 h, read-out: MIC100; how it was run: as §2
Cryptococcus neoformans [13] = experiment: Antifungal activity against Cryptococcus neoformans ATCC 32264 at 0.98 to 250 ug/mL after 48 hrs by NCCLS broth microdilution method; format: functional, organism-based; how it was run: as §2
Aspergillus fumigatus [14] = experiment: Antifungal activity against Aspergillus fumigatus ATCC 26934 at 0.98 to 250 ug/mL by NCCLS broth microdilution method; format: functional, organism-based; how it was run: as §1
[15] = tested on: Trichophyton mentagrophytes; experiment: Antifungal activity against Trichophyton mentagrophytes ATCC 9972 at 0.98 to 250 ug/mL by NCCLS broth microdilution method; format: functional, organism-based; how it was run: as §1
Candida tropicalis [16] = experiment: Antifungal activity against Candida tropicalis at 0.98 to 250 ug/mL after 48 hrs by NCCLS broth microdilution method; format: functional, organism-based; how it was run: as §2
Aspergillus niger [17] = experiment: Antifungal activity against Aspergillus niger ATCC 9029 at 0.98 to 250 ug/mL by NCCLS broth microdilution method; format: functional, organism-based; how it was run: as §1
Nannizzia gypsea [18] = experiment: Antifungal activity against Microsporum gypseum CCC 115 at 0.98 to 250 ug/mL by NCCLS broth microdilution method; format: functional, organism-based; how it was run: as §1
Aspergillus flavus [19] = experiment: Antifungal activity against Aspergillus flavus ATCC 9170 at 0.98 to 250 ug/mL by NCCLS broth microdilution method; format: functional, organism-based; how it was run: as §1
Trichophyton rubrum [20] = experiment: Antifungal activity against Trichophyton rubrum CCC 110 at 0.98 to 250 ug/mL by NCCLS broth microdilution method; format: functional, organism-based; how it was run: as §1
Candida albicans [21] = experiment: Antifungal activity against Candida albicans ATCC 10231 at 0.98 to 250 ug/mL after 48 hrs by NCCLS broth microdilution method; format: functional, organism-based; how it was run: as §2

SMILES	Activity (Cryptococcus neoformans [13])	Activity (Aspergillus fumigatus [14])	Activity [15]	Activity (Candida tropicalis [16])	Activity (Aspergillus niger [17])	Activity (Nannizzia gypsea [18])	Activity (Aspergillus flavus [19])	Activity (Trichophyton rubrum [20])	Activity (Candida albicans [21])	other results
C[C@@H]1[C@H](O)[C@@H](C)/C=C/C=C/C=C/C=C/C=C/C=C/C=C/[C@H](O[C@@H]2O[C@H](C)[C@@H](O)[C@H](N)[C@@H]2O)C[C@@H]2O[C@](O)(C[C@@H](O)C[C@@H](O)[C@H](O)CC[C@@H](O)C[C@@H](O)CC(=O)O[C@H]1C)C[C@H](O)[C@H]2C(=O)O [AMPHOTERICIN B]	–	–	–	–	–	–	–	–	–	MIC (Aspergillus flavus [1]): 0.49 mg/L (≈ 0.53 µM); MIC (Trichophyton rubrum [2]): 0.06 mg/L (≈ 0.0649 µM); MIC (Candida tropicalis [3]): 0.98 mg/L (≈ 1.06 µM); MIC (Aspergillus fumigatus [4]): 0.49 mg/L (≈ 0.53 µM); MIC [5]: 0.06 mg/L (≈ 0.0649 µM); MIC (Aspergillus niger [6]): 0.49 mg/L (≈ 0.53 µM); MIC (Nannizzia gypsea [7]): 0.12 mg/L (≈ 0.13 µM); MIC50 (Candida albicans [8]): 0.49 mg/L (≈ 0.53 µM); MIC (Cryptococcus neoformans [9]): 0.25 mg/L (≈ 0.271 µM); MIC50 (Candida tropicalis [10]): 0.49 mg/L (≈ 0.53 µM); MIC50 (Cryptococcus neoformans [11]): 0.98 mg/L (≈ 1.06 µM); MIC (Candida albicans [12]): 0.98 mg/L (≈ 1.06 µM)
CN(C/C=C/C#CC(C)(C)C)Cc1cccc2ccccc12 [TERBINAFINE]	–	–	–	–	–	–	–	–	–	MIC (Aspergillus flavus [1]): 0.98 mg/L (≈ 3.36 µM); MIC (Trichophyton rubrum [2]): 0.01 mg/L (≈ 0.0343 µM); MIC (Candida tropicalis [3]): 1.95 mg/L (≈ 6.69 µM); MIC (Aspergillus fumigatus [4]): 0.98 mg/L (≈ 3.36 µM); MIC [5]: 0.03 mg/L (≈ 0.103 µM); MIC (Aspergillus niger [6]): 1.96 mg/L (≈ 6.73 µM); MIC (Nannizzia gypsea [7]): 0.04 mg/L (≈ 0.137 µM); MIC (Cryptococcus neoformans [9]): 0.49 mg/L (≈ 1.68 µM); MIC (Candida albicans [12]): 0.98 mg/L (≈ 3.36 µM)
CC(=O)N1CCN(c2ccc(OCC3COC(Cn4ccnc4)(c4ccc(Cl)cc4Cl)O3)cc2)CC1 (stereo not given) [KETOCONAZOLE]	–	–	–	–	–	–	–	–	–	MIC (Aspergillus flavus [1]): 0.12 mg/L (≈ 0.226 µM); MIC (Trichophyton rubrum [2]): 0.03 mg/L (≈ 0.0565 µM); MIC (Candida tropicalis [3]): 0.49 mg/L (≈ 0.922 µM); MIC (Aspergillus fumigatus [4]): 0.49 mg/L (≈ 0.922 µM); MIC [5]: 0.03 mg/L (≈ 0.0565 µM); MIC (Aspergillus niger [6]): 0.25 mg/L (≈ 0.47 µM); MIC (Nannizzia gypsea [7]): 0.06 mg/L (≈ 0.113 µM); MIC (Cryptococcus neoformans [9]): 0.25 mg/L (≈ 0.47 µM); MIC (Candida albicans [12]): 0.98 mg/L (≈ 1.84 µM)
CCOC(=O)CNc1nc(N)nc(OC)c1N=O	inactive	inactive	inactive	inactive	inactive	inactive	inactive	inactive	inactive	–
Nc1nc2c(c(OCC3CCCCC3)n1)NC(=O)[C@H](Cc1ccccc1)N2	inactive	inactive	inactive	inactive	inactive	inactive	inactive	inactive	inactive	–
CCOC(=O)[C@H](C)Nc1nc(N)nc(OCC2CCCCC2)c1N=O	inactive	inactive	inactive	inactive	inactive	inactive	inactive	inactive	inactive	–
CCC(C)C(Nc1nc(N)[nH]c(=O)c1N=O)C(=O)O (stereo not given)	inactive	inactive	inactive	inactive	inactive	inactive	inactive	inactive	inactive	–
COc1nc(N)c(N=O)c(N2CCCC2)n1	inactive	inactive	inactive	inactive	inactive	inactive	inactive	inactive	inactive	–
COc1nc(N)nc(OC)c1N=O	inactive	inactive	inactive	inactive	inactive	inactive	inactive	inactive	inactive	–
CCOC(=O)C(C)Nc1nc(N)nc(OC)c1N=O (stereo not given)	inactive	inactive	inactive	inactive	inactive	inactive	inactive	inactive	inactive	–
CCOC(=O)CCNc1nc(N)nc(Nc2ccccc2)c1N=O	inactive	inactive	inactive	inactive	inactive	inactive	inactive	inactive	inactive	–
Nc1nc(NC2CCCCC2)c(N=O)c(N2CCCCCCCC2)n1	inactive	inactive	inactive	inactive	inactive	inactive	inactive	inactive	inactive	–
COc1nc(N)c(N=O)c(=O)n1Cc1ccccc1	inactive	inactive	inactive	inactive	inactive	inactive	inactive	inactive	inactive	–
